Assay [1] has as its target T1, Retinoic acid receptor RXR-alpha (Mus musculus, UniProt P28700).
T1 sequence (P28700 whole entry): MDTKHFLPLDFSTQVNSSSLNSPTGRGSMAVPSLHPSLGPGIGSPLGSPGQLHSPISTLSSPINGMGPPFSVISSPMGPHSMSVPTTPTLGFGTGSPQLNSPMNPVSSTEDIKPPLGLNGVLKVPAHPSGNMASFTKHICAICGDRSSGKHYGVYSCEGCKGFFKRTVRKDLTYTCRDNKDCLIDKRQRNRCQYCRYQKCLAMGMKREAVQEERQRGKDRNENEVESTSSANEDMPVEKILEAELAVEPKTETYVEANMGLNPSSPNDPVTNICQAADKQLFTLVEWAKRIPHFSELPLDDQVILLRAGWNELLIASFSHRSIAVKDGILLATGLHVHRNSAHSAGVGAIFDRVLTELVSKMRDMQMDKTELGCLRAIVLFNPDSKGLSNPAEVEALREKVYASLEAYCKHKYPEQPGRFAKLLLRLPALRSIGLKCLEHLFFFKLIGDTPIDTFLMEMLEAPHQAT
Briefly: Inhibition of [3H]-(9Z)-RA binding to mouse Retinoic acid receptor RXR alpha.

Assay [2] has as its target Cellular retinoic acid-binding protein 1 (Gallus gallus) (UniProt P40220). Briefly: Inhibition of chick skin Cytoplasmic retinoic acid binding protein at 100-fold excess ligand.
Assay [3] deals with T2, Retinoic acid receptor alpha (Mus musculus) (UniProt P11416).
T2 sequence (whole entry): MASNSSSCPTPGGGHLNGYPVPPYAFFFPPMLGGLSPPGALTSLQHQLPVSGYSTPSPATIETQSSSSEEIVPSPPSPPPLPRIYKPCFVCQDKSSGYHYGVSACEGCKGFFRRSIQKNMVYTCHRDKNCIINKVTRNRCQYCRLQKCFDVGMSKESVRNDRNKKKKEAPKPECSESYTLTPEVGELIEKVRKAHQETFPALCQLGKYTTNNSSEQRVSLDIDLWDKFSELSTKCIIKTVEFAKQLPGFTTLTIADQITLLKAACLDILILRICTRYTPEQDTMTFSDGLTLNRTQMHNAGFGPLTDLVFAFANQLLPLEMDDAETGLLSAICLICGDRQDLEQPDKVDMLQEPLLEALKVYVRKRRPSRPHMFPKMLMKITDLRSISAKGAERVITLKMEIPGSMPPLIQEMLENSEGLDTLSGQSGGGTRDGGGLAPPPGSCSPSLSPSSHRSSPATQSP
Nature of the assay: Percent inhibition of [3H]ATRA binding to mouse Retinoic acid receptor RAR alpha. The arrangement: concentration or dose not given beside the values. The note with it: concentration not given here. The method in brief: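 RARα was exposed to 1000 nM test retinoid plus 5 nM [3H]-(all-E)-RA. Displacement was compared with a positive control of 1000 nM unlabeled (all-E)-RA and with a no-retinoid control.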

For assay [4], the species on record is Mus musculus. Nature of the assay: Percentage papilloma reduction (81) at 45.9 nmol dose 1 hr prior to TPA. Type of assay: functional. The method in brief:
(§1)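 Carcinogen-induced papillomas on mouse dorsal skin, with test retinoid applied 1 h before TPA. Percent papilloma reduction = (1 − mean tumors in retinoid-treated animals / mean tumors in controls) × 100. ED50 came from probit analysis of a dose-response curve. Estimated standard error is 20% of the mean.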

For assay [5], the species on record is Mus musculus. Briefly: Antitumor activity in Mouse Skin Papilloma model. Type of assay: functional. In short, it runs like this:
as §1

The target of assay [6] is T3, Retinoic acid receptor RXR-alpha (Homo sapiens, UniProt P19793).
T3 sequence (P19793 whole entry): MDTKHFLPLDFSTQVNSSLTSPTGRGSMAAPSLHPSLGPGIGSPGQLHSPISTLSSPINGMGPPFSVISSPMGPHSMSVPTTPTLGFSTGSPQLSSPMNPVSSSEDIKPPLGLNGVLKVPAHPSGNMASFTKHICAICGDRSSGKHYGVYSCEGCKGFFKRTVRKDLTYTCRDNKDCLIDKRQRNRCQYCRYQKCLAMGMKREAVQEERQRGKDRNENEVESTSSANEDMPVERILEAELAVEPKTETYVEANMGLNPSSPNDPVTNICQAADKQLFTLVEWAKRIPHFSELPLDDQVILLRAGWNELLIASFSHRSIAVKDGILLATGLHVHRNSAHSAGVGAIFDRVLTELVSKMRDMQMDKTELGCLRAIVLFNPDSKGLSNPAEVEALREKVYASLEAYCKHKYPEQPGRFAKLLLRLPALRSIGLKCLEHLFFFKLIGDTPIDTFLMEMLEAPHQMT
Nature of the assay: Inhibition of binding to human Retinoic acid receptor RXR DEF domain.

Assay [7] addresses Cellular retinoic acid-binding protein 1 (Mus musculus, UniProt P62965). Briefly: Inhibition of [3H]ATRA binding to murine Cytoplasmic retinoic acid binding protein (CRABP) type 1.
Assay [8] addresses T4, Retinoic acid receptor alpha (Mus musculus, UniProt P11416).
T4 sequence (P11416 whole entry): T2 sequence (whole entry)
Nature of the assay: Inhibition of [3H]ATRA binding to mouse Retinoic acid receptor RAR alpha. The method in brief: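 Radioligand competition assay for RARα, measuring inhibition of [3H]-(all-E)-RA binding by unlabeled retinoid over a dose series to derive IC50.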

Assay [9] deals with T5, Cellular retinoic acid-binding protein 2 (Mus musculus, UniProt P22935).
T5 sequence (P22935 whole entry): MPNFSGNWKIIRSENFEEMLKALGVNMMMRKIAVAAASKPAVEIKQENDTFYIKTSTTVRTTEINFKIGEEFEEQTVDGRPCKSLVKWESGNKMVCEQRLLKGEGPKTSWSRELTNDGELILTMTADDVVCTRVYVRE
Nature of the assay: Inhibition of [3H]ATRA binding to murine Cytoplasmic retinoic acid binding protein (CRABP) type 2.

For assay [10], the target named is Cellular retinoic acid-binding protein 1 (Gallus gallus, UniProt P40220). Briefly: Inhibition of [3H]ATRA binding to chick skin Cytoplasmic retinoic acid binding protein.
Chain of Cellular retinoic acid-binding protein 1 (Gallus gallus, UniProt P40220) (P40220 whole entry): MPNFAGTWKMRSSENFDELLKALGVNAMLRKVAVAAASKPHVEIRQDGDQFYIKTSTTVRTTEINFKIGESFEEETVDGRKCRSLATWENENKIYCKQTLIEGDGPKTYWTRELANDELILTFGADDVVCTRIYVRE
Assay [11] can be described thus: Inhibition of [3H]ATRA binding to Cytoplasmic retinoic acid binding protein (CRABP) type 1.
For assay [12], the species on record is Mus musculus. Briefly: Antitumor activity in Mouse Skin Papilloma model * Value determined by Dawson et al. Type of assay: functional.

Molecules are shown by their SMILES. Where “and” joins values, the source holds several entries; their conditions need not be identical. Identical values can stand only once.

Chain of Cellular retinoic acid-binding protein 1 (Gallus gallus) (P40220 whole entry): as above
Chain of Cellular retinoic acid-binding protein 1 (Mus musculus, UniProt P62965) (P62965 whole entry): as the sequence (P40220 whole entry) above, with I68V, S71G, A86P, Y95H, K97T, I101L counted along it

As for `CCC1=C(C(C)C)/C(=C/C(C)=C/C=C/C(C)=C/C(=O)O)CCC1`, in assay [1], the IC50 was above 2000 nM. For the same molecule, the results for the inhibition in assay [2] and in [3] were 100% and 98%, respectively. In the assay listed under Mus musculus [4], this molecule registered a Reduction of 99%. In the assay listed under Mus musculus [5], this molecule returned an ED50 of 2.5 nM.
In turn, `CCC1=C(C(C)C)/C(=C/C(C)=C/C=C/C(C)=CC(=O)O)CCC1` showed a Reduction in the assay filed under Mus musculus [4] of 81%. Also, the ED50 in the assay filed under Mus musculus [5] was found to be 4.7 nmol.
As for `CC1=C(C(C)C)/C(=C/C(C)=C/C=C/C(C)=C/C(=O)O)CCC1`, the dissociation constant Kd in assay [6] is above 200 nM; in assay [7], 1 nM. The IC50 in assay [8] was 8 nM; in assay [1], above 2000 nM. The inhibition in assay [2] and in [3] was 100% throughout. Moreover, the Reduction in the assay listed under Mus musculus [4] was determined as 95%. Also, the ED50 in the assay listed under Mus musculus [5] came out at 5 nM.
As for `CC1=C(C(C)C)/C(=C/C(C)=C\C=C\C(C)=C\C(=O)O)CCC1`, the Kd in assay [6] was 33 nM; in [7], above 200 nM. Also, the values for the IC50 in assay [8] and in assay [1] were above 1000 nM and 620 nM, respectively. Besides, the inhibition in assay [2] came to 43%; in assay [3], 37%. This molecule gave a Reduction in the assay filed under Mus musculus [4] of 30%. The molecule also returned an ED50 in the assay listed under Mus musculus [5] above 100 nM.
For `CC1=C(/C=C/C(C)=C/C=C/C(C)=C/C(=O)O)C(C)(C)CCC1` [TRETINOIN], the inhibition in assay [2] and in assay [3] was 100% each time. In the assay filed under Mus musculus [4], the Reduction was found to be 95%. In the assay filed under Mus musculus [5], the ED50 worked out at 3 nM.
For the molecule `CC1=C(C)/C(=C/C(C)=C/C=C/C(C)=C/C(=O)O)CCC1`, the figures for the Kd in [6], in assay [9] and in assay [7] were above 200 nM, 13 nM and 1.2 nM, respectively. Besides, the IC50 in [8] was 55 nM; in assay [1] it was above 2000 nM; in assay [10], 1300 nM. The inhibition in assay [2] and in assay [3] was 90% in each case. Also, the Reduction in the assay filed under Mus musculus [4] was determined as 32%. In the assay filed under Mus musculus [5], the ED50 came out at 490 nM.
Take `CC1=C(C)/C(=C/C(C)=C\C=C\C(C)=C\C(=O)O)CCC1`: the Kd in assay [6] was 120 nM; in [9], above 200 nM; in assay [7] it was above 200 nM. Further, the values for the IC50 in assay [8], in assay [1] and in [10] were above 2000 nM, above 2000 nM and above 10000 nM, respectively. Besides, the inhibition in assay [2] and in assay [3] was 10% in each case. The molecule also gave a Reduction in the assay filed under Mus musculus [4] of 50%.
As to `CC(=C\C=C\C(C)=C\C(=O)O)/C=C1/C=CCCC1`, the Kd was above 200 nM in assay [6], 13 nM in assay [9] and 3 nM in assay [7]. In addition, the IC50 is 600 nM in [8], above 2000 nM in [1] and above 10000 nM in assay [10]. In addition, the inhibition stood at 50% in assay [2] and 55% in assay [3]. In the assay listed under Mus musculus [4], the Reduction was determined as 22%. For the same molecule, in the assay filed under Mus musculus [5], the ED50 is above 1000 nM.
As for `C\C(C=C1C=CCCC1)=C/C=C/C(C)=C/C(=O)O`, the Kd in [6] is above 200 nM; in [9] it was 3 nM and 10 nM. Besides, the half-maximal inhibitory concentration (IC50) in assay [8] was above 2000 nM; in assay [1], above 2000 nM; in assay [11] it was above 10000 nM. The inhibition in [2] and in [3] was 45% each time.
Take `CC(=CC(=O)O)/C=C/C=C(C)/C=C/C1=C(C)CCCC1(C)C` [ISOTRETINOIN]: the ED50 in the assay filed under Mus musculus [12] amounted to 64 nmol.
Turning to `CC1=C(/C=C/C(C)=C\C=C\C(C)=C\C(=O)O)C(C)(C)CCC1` [ALITRETINOIN], the inhibition in [2] amounted to 25%; in assay [3] it was 95%. In the assay filed under Mus musculus [4], this molecule registered a Reduction of 95%. The molecule also displayed an ED50 in the assay filed under Mus musculus [5] of 2.1 nM.
On to `CCC1=C(C(C)C)/C(=C/C(C)=C\C=C\C(C)=C\C(=O)O)CCC1`, for which the values for the Kd in [6], in [9] and in assay [7] were 16 nM, above 200 nM and above 200 nM, respectively. In addition, the IC50 is 1000 nM in assay [1] and above 10000 nM in assay [10]. The inhibition in assay [2] turned out to be 15%; in assay [3], 42%. For the same molecule, in the assay filed under Mus musculus [4], the Reduction is 43%. The ED50 in the assay filed under Mus musculus [5] was above 100 nM.

Usually IC50 stands for the point on the concentration scale where inhibition reaches its midpoint. One may read the inhibition as the relative decrease from the control value, in per cent. The term Kd denotes the concentration at which binding is half-saturated.

For the origin of these results see ChEMBL document CHEMBL1129637, “Conformationally defined 6-s-trans-retinoic acid analogs. 3. Structure-activity relationships for nuclear receptor binding, transcriptional activity, and cancer chemopreventive activity” (J Med Chem, 1996).
